B1: tRNA (parent)
chain: CUCUCGGUAGCCAAGUUGGUUUAAGGCGCAAGACUUUAAUUUAUCACUACGAAAUCUUGAGAUCGGGCGUUCGACUCGCCCCCGGGAGAUUUUUUCCUCGAGCAA

Fewer inactive variants are shown than the library holds. Where only a bound is given, the exact number is not on record here.

Variants of B1 are the subject of the data set. Nature of the data set: nonsense suppression (GFP-seq) (ratio to wild type); higher = more function; SUP4oc tRNA, yeast GFP reporter sort-seq. Summed up: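 Nonsense suppression (GFPSEQ) is the median GFP/RFP ratio of each sorting bin, weighted by the variant's estimated share of cells in that bin and expressed relative to the unmutated parent tRNA. Yeast strains carried genome-integrated variants of an ochre-suppressor tRNA from a library with ~3% random mutations, plus a galactose-driven GFP ochre reporter and RFP, and were grown in raffinose/galactose medium containing 80 mg/L adenine. Cells were sorted into GFP/RFP bins, each bin was Illumina-sequenced (phred ≥30), and variants were kept only with ≥100 reads and ≥30 cells.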
Take CCCUCGGUAGCCAAGUUGGUUUGAGGCGCAAGACUUUAAUUUAUCACUACGAAAUCUUGAGCUCGGACGUUCGACUCGCCCCCGGGAGAUUUUUUCCUCGAGCAA [U2C A23G A62C G67A]: the nonsense suppression is not above 0.026.
In the case of CCCUCGGUAGCCAAGUAGGUUUAAGGCGCAAGACUUUAAUUUAUCACUACGAAAUCUUGAGAUCGGGCGUUCGACUCGCCCCCGGGAGAUUUUUUCCUCGAGCAA [U2C U17A], the nonsense suppression was determined as 0.0435.
With CCCUAGGUAGCCAAGUUGGUUUAAGGCGCAAGACUUUAAUUUAUCACUACGAAAUCUUGAGAUCGGGCGUUCGAUUCGCCCCAGGGAGAUUUUUUCCUCGAGCAA [U2C C5A C75U C83A] the figure was not above 0.026; with CCCUCGGUAGCGAAGUUGGUUUACGGCGCAAGACUUUAAUUUAUCACUACGAAAUCUUGAGUUCGGGCGUUCGACUCGACCCCGGGAGAUUUUUUCCUCGAGCAA [U2C C12G A24C A62U C79A], not above 0.026.
Turning to CGCUCGGUUGCCAAGUUGGUUUAAGGCGCAAGACUUUAAUUUAUCACUACGAAAUCUUGAGAUCGGGCGUUCGACUCGCCCCCGGGAGAUUUUUUCCUCGAGCAA [U2G A9U], the nonsense suppression stood at 0.0677.
On to CCCUCGGUAGCCAAGUUGGUUUAAGGCGCAAGACUUUAAUUUAUCACUACGAAAUCUUGAGAUCGGGCGUUCGACUCGCCCCCGGAAGAUUUUUUCCUCGAGCAA [U2C G86A], for which the nonsense suppression was not above 0.026.
For CCCUCGGUAGCCAAGUUCGUUUAAUGCGCAAGACUUUAAUUUAUCACUACGAACUCCUGAUAUCGGGCGGUCGACUCGCCCCCGGGAGAUUUUUUCCUCGAGCAA [U2C G18C G25U A54C U57C G61U U70G], the nonsense suppression was not above 0.026.
CCCUCGGUAGCCAAGUUGGUUUAAGGCGCAAGACUUUAAUUUAUCACUACGAAAUCUUGAGAUCGGGCGUUCGACUCGCACCCGGGAGAUUUUUUCCUCGAGCAA [U2C C80A]: the nonsense suppression was not above 0.026.
CCCUAGGUAGCCAAGUUGGUUUAAGGCGCAAGACUUUAAUUUAUCACUACGAAAUCUUGAGAUCGGGCGUUCGACUCGCCCCCGGGAGAUUUUUUCCUCGAGCAA [U2C C5A]: the nonsense suppression was not above 0.026.
Turning to CCCUGGGUAGCCAAGUUGGUUUAAGGCGCAAGACUUUAAUUUAUCACUACGAAAUCUUGAGAUCGGGCGUUCGACUCGCCCCCGGGAGAUUUUUUCCUCGAGCAA [U2C C5G], the nonsense suppression is not above 0.026.
As to CCCUCGGUAGCCAAGUUGGUUUAAGGCGCAAGACUUUAAUUUAUCACUACGAAAUCUUGAGAUCGGGCGUUCGACUCGCCCCCGGGAGUUUUUUUCCUCGAGCAA [U2C A89U], the nonsense suppression is not above 0.026.
CCCUCGGUAGCCAAGUUGGUUUAGGGCGCACGACUUUAAUUUAUCACUACGAAAUCUUGCGAUCGGGCGUUCGACUCGCCCACGCGAGAUUUUUUCCUCGAGCAA [U2C A24G A31C A60C C82A G85C]: the nonsense suppression is not above 0.026.
To CCCUCGGUAGCCAAGUUGGUUUAAGGCGCAAAACUUUAAUUUAUCACUACGAAGUCUUGAGAUCGGGCGUUCGACUCGCCCCCGGGAGAUUUUUUCCUCGAGCAA [U2C G32A A54G] belongs not above 0.026.
CCCUCGGUAGCCAAGUUGGUUUAAGGCGCAAGACUUUAAUUUAUCACUACGAAAUCAUGAGAUCGGGCGUUCGACUCGCCCCCGGGAGAUUUUUUCCUCGAGCAA [U2C U57A]: the nonsense suppression was 0.0292.
As to CCCUCGGUAGCCUAGUUGGUUUAAGGCGCAAGACUUUAAUUUAUCACUACGAAAUCUUGAGAUCGGGCGUUAGACUCGCCCCCGGGAGAUUUUUUCCUCGAGCAA [U2C A13U C72A], the nonsense suppression is not above 0.026.
Regarding CCCUCGGUAGCCAAGUUGGUUUAAGGCGCAGGACUUUAAUUUAUCACUACGAAAUCUUGAGAUCGGGCGUUCGACUCGCCCCCGGGAGAUUUUUUCCUCGAGCAA [U2C A31G], the nonsense suppression stood at 0.0356.
Consider CCCUCGGUAGCCAAGUUGGUUUAAGGCGCAAGACUUUAAUUUAUCACUACGAAAUCUUGAGAUCGGGCGUUCGACUCGGCCCCGGGAGAUUUUUUCCUCGAGCAA [U2C C79G], for which the nonsense suppression was not above 0.026.
With CCCUCGGUAGCCAAGUUGGUUUAAGGAGCAAGACUUUAAUUUAUCACUACGAAAUCUUGAGAUCGGGCGUUCGACUCGCCCUCGGGAGAUUUUUUCCUCGAGCAA [U2C C27A C82U] the figure was not above 0.026; with CCCUCGGUAGCCAAGUUGGUUUAAGUCGCAAGACUUUAAUUUAUCACUACGAAAUCUUGAGAUCGGGCGUUCGACACGCCCCCGGGAGAUUUUUUCCUCGAGCAA [U2C G26U U76A], not above 0.026.
For CCCUCGGUAGCCAAGUUGGUUUAAGGCGCAAGACUUUAAUUUAUCACUACGAAAUCUUGAGAUCGGGUGUUCGACUCGCCCCCGGGGGAUUUUUUCCUCGAGCAA [U2C C68U A87G], the nonsense suppression was 1.13.
For CCCUCGGUAGCCAAGUUGGUCUAAGGCGCAAGACUUUAAUUUAUCACUACGAAAUCUUGAGAUCGGGCGUUCGACUCGCCCCCGGGAGAUUUUUUCCUCGAGCAA [U2C U21C], the nonsense suppression amounted to 0.203.
Consider CCCUCGGUAGCCAAGUUGGUUUAAGGCGCAGGACUUUAAUUUAUCACUACGAAAUCUUGAGAUCGGGCGUUUGACUCGCCCCCGGGAGAUUUUUUCCUCGAGCAA [U2C A31G C72U], for which the nonsense suppression is not above 0.026.
CCCUCGGUAGCCAAGUUGCUUUAAGGCGCAAGACAUUAAUUUAUCACUACGAAAUCUUGAGAUCGGGCGUUCGACUCGCCCCCGGGAGAUUUUUUCCUCGAGCAA [U2C G19C U35A]: the nonsense suppression is not above 0.026.
On to CCCUCGGUAGCCAAGGUGGUUUAAGGCGCAAGACUUUAAUUUAUCACUACGAAAUCUUGAGAUCGGGCGUUCGACUCGCCCCCGGGAGAUUUUUUCCUCGAGCAA [U2C U16G], for which the nonsense suppression was determined as 0.168.
Consider CCCCCGGUAGCCGAGUUGGUUUAAGGCGCAAGACUUUAAUUUAUCACUACGAAAUCUUGAGAUCGGGCGUUCGACUCGCCCCCGGGAGAUUUUUUCCUCGAGCAA [U2C U4C A13G], for which the nonsense suppression was 0.205.
With CCCUCGGUAGCCAAGUUGGUUUAAGGCGCAAGACUUUAAUUUAUCACUACGAAAUCUUGAGAUCGGGCGUUCGAUUCGCCCCCGGGAGAUUUUUUCCUCGAGCAA [U2C C75U], the nonsense suppression was determined as 0.206.
In the case of CCCUCGGUCGCCAAGUUGGUUUAAGGCGCAAGACUUUAAUUUAUCACUACGAAAUCUUGAGAUCGGGCGUUCGAAUCGCCCCCGGGAGAUUUUUUCCUCGAGCAA [U2C A9C C75A], the nonsense suppression stood at 0.038.

Source of the values: the RNAGym collection of RNA variant scans (doi:10.1101/gad.245936.114).
